S1P4 agonist – activates the human S1P4 receptor. O95977. S1P4-expressing cell line, agonist reporter assay. activation, % at 4.98 µM. actives 0.35% (n = 220,000); in the data active = activation above about 11%;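 note: 0% = DMSO vehicle and 100% = reference agonist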
S1P4 antagonist – human S1P4 receptor antagonism. O95977. S1P4-expressing cells, antagonist mode, reporter read-out. inhibition, % at 4.98 µM. actives 0.26% (n = 220,000). AID 1510; in the data active = inhibition above about 29%;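 note: 0% = wells stimulated with agonist and 100% = vehicle wells without agonist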
NPY-Y1 PAM-ag – potentiates or activates human NPY-Y1 receptor; P25929; NPY-Y1 expressing cells, potentiator/agonist activation; activation, % at 3.6 µM; actives 0.37% (n = 220,000); AID 1304; in the data active = activation above about 33%, passing the limit was not always enough;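 note: cells stimulated with NPY at EC10 then isoproterenol at EC100; 0% = low agonist plus stimulus and 100% = saturating agonist plus stimulus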
Target sequence (P25929 whole entry, looked up): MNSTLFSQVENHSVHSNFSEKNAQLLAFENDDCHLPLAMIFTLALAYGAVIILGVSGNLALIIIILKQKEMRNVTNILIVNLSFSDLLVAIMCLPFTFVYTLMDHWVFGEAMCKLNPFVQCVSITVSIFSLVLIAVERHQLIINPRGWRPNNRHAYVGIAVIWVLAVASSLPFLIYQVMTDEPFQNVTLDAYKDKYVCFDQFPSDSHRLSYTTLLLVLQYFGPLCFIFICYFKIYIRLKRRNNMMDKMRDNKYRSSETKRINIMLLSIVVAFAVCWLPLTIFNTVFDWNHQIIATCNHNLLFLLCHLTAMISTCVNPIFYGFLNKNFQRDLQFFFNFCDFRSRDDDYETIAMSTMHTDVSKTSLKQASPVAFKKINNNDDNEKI
NPY-Y2 PAM-ag – human NPY-Y2 potentiation or agonism, primary screen. P49146. cells expressing NPY-Y2, potentiator/agonist read-out. activation, % at 3.6 µM. actives 0.45% (n = 220,000). AID 1359; in the data active = activation above about 27%;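 note: cells stimulated with NPY near EC25 plus isoproterenol at EC100; 0% = vehicle plus submaximal agonist and 100% = vehicle plus saturating agonist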
NPY Y2 blocker – antagonists of human neuropeptide Y receptor Y2. P49146. NPY-Y2 expressing cells, antagonist mode. inhibition, % at 2.7 µM. actives 0.99% (n = 140,000). AID 793;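 note: 0% = vehicle with agonist challenge and 100% = reference antagonist with challenge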
NPY Y1 blocker – NPY-Y1 (human) receptor antagonism; inhibition, % at 3.6 µM; actives 1% (n = 200,000); P25929; AID 1040; HEK293-CNG Y1 cells, membrane potential fluorescence; NPY at EC95, then isoproterenol;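 active = inhibition above the campaign mean inhibition of all tested compounds plus 3 SD, cut at about 20% in these data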;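 note: 0% = DMSO wells given NPY plus isoproterenol and 100% = isoproterenol alone without NPY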
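Test system – HEK293 Y1/CNG channel cell line · Also added – NPY agonist 25 nM, then isoproterenol 1 µM plus Ro 20-1724 25 µM · Compound dosing – one concentration, 3.6 µM, in 0.4% DMSO · Schedule – compound incubation 1 h at room temperature, readout 45 min post-stimulation · Technique – fluorescence, membrane potential probe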
NPY-Y1 ant conf – human NPY-Y1 antagonism, confirmation. shares compounds with NPY Y1 blocker. HEK293-CNG NPY-Y1, membrane potential fluorescence, cAMP; NPY challenge against isoproterenol-raised cAMP. inhibition, % at 3.6 µM. actives 21% (n = 1,200). AID 1254; in the data active = inhibition above about 20%;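 note: 0% = vehicle with agonist plus stimulus and 100% = stimulus alone without agonist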
NPY-Y2 antag ct – human NPY-Y2 antagonism in NPY-Y1 counter-screen; shares compounds with NPY Y1 blocker; HEK293 NPY-Y2 CNG membrane potential fluorescence; cells given NPY, then isoproterenol; inhibition, % at 3.6 µM; actives 28% (n = 1,200); AID 1255;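 note: 0% = DMSO with agonist challenge and 100% = reference antagonist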
An asterisk follows results filed as active; x = no result shown. Rows were chosen to be rich in hits. Some 2.4% of all compounds tested hit in one or more screens of this group. Cut-off read from the data, not from the text of the source, unless noted: active = inhibition above about 17%; inactive = the rest.

SMILES	S1P4 agonist	S1P4 antagonist	NPY-Y1 PAM-ag	NPY-Y2 PAM-ag	NPY Y2 blocker	NPY Y1 blocker	NPY-Y1 ant conf	NPY-Y2 antag ct
CCc1c(C)nc2cc(-c3ccc(OC)c(OC)c3)nn2c1NCC1CC1	-3	3	-24	5	0	1	x	x
COc1ccc([N+](=O)[O-])cc1NC(=O)c1cn(-c2ccc(Cl)cc2)c(=O)c2ccccc12	0	-12	-13	11	0	2	x	x
COc1cc2nc(SCc3ccc(Cl)cc3Cl)n(Cc3cccs3)c(=N)c2cc1OC	1	-7	28	-1	-3	-2	x	x
CCCCCCC(=O)Nc1nc(C)c(-c2csc(Nc3ccccc3OC)n2)s1	-1	-7	5	3	12	32*	10	6
CCNC(=O)c1ccccc1SCC(=O)Nc1ccc(F)cc1	-1	-5	-6	3	x	-1	x	x
Cc1ccc(NC(=S)NCCN(C2CCCCC2)C2CCCC2)cc1C	-1	20	-12	-2	x	28*	8	13
O=C(NC1CCCCCC1)c1ccc(=O)n(Cc2ccccc2)n1	1	-3	4	1	x	4	x	x
OC(COc1c(F)cc(Br)cc1F)CN1CCN(c2ccc(F)cc2)CC1 (configuration not stated)	0	-2	-23	2	7	20*	4	9
O=C(Cc1ccccc1)Nc1c2c(nn1-c1cccc(Cl)c1)CS(=O)(=O)C2	1	20	-13	-16	9	22*	17	8
CCCC(c1nnnn1Cc1ccco1)N1CCN(C2CCCC2)CC1 (configuration not stated)	0	0	-15	-11	14	22*	9	7
COc1ccc(C(=O)NN(C)c2nc(-c3ccccc3)nnc2C(F)(F)F)cc1	-2	-5	2	-1	5	5	x	x
Cc1ccc2c(n1)CC(C)(C)CC2=O	3	-3	15	1	0	-4	x	x
Cc1[nH]nc2c1C1(C(=O)N(Cc3ccc(Cl)cc3)c3ccccc31)C(C#N)=C(N)O2 (configuration not stated)	-1	-13	7	7	2	-4	x	x
CCOc1cccc2sc(Cl)nc12	2	-8	-4	10	x	-1	x	x
Clc1ccc(OCCN2CCN(c3ncnc4sccc34)CC2)cc1	-2	-15	-46	-3	8	26*	20	20*
Cc1[nH]c2ccccc2c1/C=N/NC(N)=S	1	-2	-6	13	x	x	x	x
COc1ccccc1NC(=O)COc1ccc(Br)cc1CNCCCN1CCOCC1	-2	3	-11	-4	x	22*	12	15
Oc1ccccc1CNCCCNCc1ccccc1O	1	-11	-70	-16	10	30*	12	17
O=C(Nc1cccc(S(=O)(=O)NC2=NCCC2)c1)C1CC(=O)N(c2ccc3c(c2)OCCO3)C1 (configuration not stated)	0	-5	5	4	x	0	x	x
Clc1ccc(SCCOCCN2CCc3ccccc3C2)cc1	0	9	-23	-5	x	23*	15	12
O=C(NCc1ccc2c(c1)OCO2)c1cc(-c2ccccc2)on1	1	9	-36	5	8	0	x	x
COc1ccc(CN2CCNC(=O)C2CC(=O)N2CCCCO2)c(OC)c1 (configuration not stated)	2	-10	28	-1	x	0	x	x
CCc1nc(N[C@@H](CC(C)C)C(=O)O)c2oc3ccccc3c2n1	0	-28	-20	-20	14	26*	14	23*
O=C(Cc1ccc(Br)c2ccccc12)N/N=C/c1ccccn1	-1	-9	14	-9	x	2	x	x
COc1cccc(C2=NOC(C(=O)NCc3ccccc3)C2)c1 (configuration not stated)	1	-14	-30	-39	10	45*	17	28*
SMILES	S1P4 agonist	S1P4 antagonist	NPY-Y1 PAM-ag	NPY-Y2 PAM-ag	NPY Y2 blocker	NPY Y1 blocker	NPY-Y1 ant conf	NPY-Y2 antag ct
C[n+]1c2n(c3ccccc31)N=C(c1cc(C(C)(C)C)c(O)c(C(C)(C)C)c1)CS2	0	-10	-32	-28	x	65*	48*	39*
CCOc1ccccc1CN1CCN(Cc2ccc(C)o2)CC1CCO (configuration not stated)	-1	-8	-21	-17	x	1	x	x
Cc1c(N/C(=N/S(=O)(=O)c2ccc(Cl)cc2)c2ccccc2)c(=O)n(-c2ccccc2)n1C	0	-9	8	7	2	8	x	x
CCOc1ccccc1NC(=O)C1C2CCC3C(CCC21)C3(Cl)Cl (configuration not stated)	-2	18	-18	-13	x	10	x	x
COc1ccc(NC2CS(=O)(=O)CC2NCc2ccccc2)cc1 (configuration not stated)	1	-26	-6	3	-2	-1	x	x
OC(COc1ccccc1)CN1CCCCCC1 (configuration not stated)	-1	-13	9	-7	x	12	x	x
Cn1c(C(=O)N(Cc2ccccc2)Cc2cccs2)cc2sccc21	-1	1	-25	-18	7	21*	6	5
S=C(NCCc1ccccc1)Nc1cnc2ccccc2c1	0	2	5	5	x	8	x	x
Cc1ccc(-n2nc(C)c3c2OC(N)=C(C#N)C3c2ccncc2)cc1 (configuration not stated)	0	-17	27	10	0	24*	-2	11
Cc1ccsc1C(=O)C1CCCN(Cc2cc(F)ccc2-n2cccn2)C1 (configuration not stated)	0	-1	-22	-34	x	30*	8	12
CSc1sc(C(=O)NC(=O)NCc2ccncc2)c(C)c1-c1ccon1	0	0	1	7	x	x	x	x
Cc1csc(NC(=O)c2cc(-c3ccccc3)nc3ccccc23)n1	0	9	-105	-30	13	22*	19	12
O=C(NC1CCCCC1)C(c1cccs1)N(Cc1cccs1)C(=O)c1ccco1 (configuration not stated)	1	-20	-25	-20	11	47*	14	11
COc1ccc(C(CC(=O)O)NC(=O)c2sc3ccccc3c2Cl)cc1 (configuration not stated)	-2	-92	-72	-16	11	22*	12	12
Cc1ccc(C(O)(c2ccccc2)c2ccccc2C(C)N(C)C)c(C)c1 (configuration not stated)	1	12	4	-36	16	25*	21*	32*
CC1CCN(CCCNC(=O)c2cn(C)c3ccc(S(=O)(=O)N4CCCC4)cc3c2=O)CC1	-2	-24	3	0	1	28*	-2	1

Screening data: PubChem BioAssay, The Scripps Research Institute Molecular Screening Center
